{"source": "PubChem BioAssay AID492951", "about": "(Molecular Libraries Program, Specialized Chemistry Center, …, 2010)", "note": "Unmarked numbers belong to inactive results. Calls of active or inactive are those of the source.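 How the source made its calls: active means inhibition above 10%; inactive means the rest.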"}
{"target": "Hexokinase-4 (Homo sapiens) (UniProt P35557)", "sequence (P35557 whole entry, looked up)": "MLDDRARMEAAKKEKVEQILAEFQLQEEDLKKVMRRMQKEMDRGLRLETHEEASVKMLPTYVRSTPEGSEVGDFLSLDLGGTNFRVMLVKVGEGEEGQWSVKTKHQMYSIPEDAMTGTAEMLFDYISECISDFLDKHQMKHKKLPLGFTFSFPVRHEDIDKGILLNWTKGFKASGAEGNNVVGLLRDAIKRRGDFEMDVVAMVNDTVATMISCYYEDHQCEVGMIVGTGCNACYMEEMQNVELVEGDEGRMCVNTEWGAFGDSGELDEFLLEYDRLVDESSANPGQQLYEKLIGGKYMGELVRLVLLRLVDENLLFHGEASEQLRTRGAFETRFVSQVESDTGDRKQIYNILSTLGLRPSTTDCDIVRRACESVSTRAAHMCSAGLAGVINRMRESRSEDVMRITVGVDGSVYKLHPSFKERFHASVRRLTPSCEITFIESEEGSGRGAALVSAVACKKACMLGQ", "experiment": "human glucokinase inhibition, counter-screen for TbHK1 inhibitor project, biochemical, recombinant hGlck (AID 492951)", "settings": "G6PDH-coupled NADH absorbance 340 nm, at 10 µM; stronger effect = higher value", "method_in_brief": "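Test system: purified recombinant human glucokinase (HK4) with G6PDH coupling enzyme / Reagent: 20 mM glucose as reaction starter, plus 1 mM ATP / Timing: 10 min room-temperature compound-enzyme preincubation before glucose addition / Measured by: A340 of NADH / Repeats: three replicates per compound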"}
{"smiles": "O=C(CCn1sc2ccccc2c1=O)Nc1ccccc1", "outcome": "inactive"}
{"smiles": "CC1(c2ccc(C(=O)Nc3cc(Cl)ccc3C(=O)O)cc2)CC1", "outcome": "inactive"}
{"smiles": "CC(C)(C)c1ccc(C(=O)Nc2cc(Cl)c(Cl)cc2C(=O)O)cc1", "outcome": "inactive"}
{"smiles": "O=c1c2ccccc2sn1-c1cccc(Cl)c1", "inhibition": "34.9% (active)"}
{"smiles": "O=c1c2ccc([N+](=O)[O-])cc2sn1-c1ccccc1", "inhibition": "1.5%"}
{"smiles": "CN(C)c1ccc(NC(=O)Cn2sc3ccccc3c2=O)cc1", "inhibition": "14.1% (active)"}
{"smiles": "O=C(Cn1sc2ccccc2c1=O)Nc1cccc(I)c1", "outcome": "inactive"}
{"smiles": "O=C(Nc1cc(Cl)ccc1C(=O)O)c1ccccc1", "outcome": "inactive"}
{"smiles": "CC(=O)Nc1ccc2c(=O)n(-c3ccccc3)sc2c1", "outcome": "inactive"}
{"smiles": "COC(=O)c1ccc(Cl)cc1NC(=O)c1ccccc1OC", "outcome": "inactive"}
{"smiles": "O=C(Nc1cc(Cl)ccc1C(=O)O)c1ccc(C2CCCC2)cc1", "inhibition": "21.1% (active)"}
{"smiles": "O=c1c2cc(F)ccc2sn1-c1ccccc1Cl", "inhibition": "14.4% (active)"}
{"smiles": "COc1ccc(C(=O)NC(CC(=O)O)c2ccccc2)cc1", "note": "(configuration not stated)", "inhibition": "4%"}
{"smiles": "O=C(Nc1cc(Cl)ccc1C(=O)O)c1ccc2c(c1)OCO2", "outcome": "inactive"}
{"smiles": "CCCCCCC(=O)Nc1cc(Cl)ccc1C(=O)O", "outcome": "inactive"}
{"smiles": "COC(=O)c1cc(Cl)ccc1NC(=O)c1ccc(OC)cc1", "outcome": "inactive"}
{"smiles": "O=C(Cn1sc2ccccc2c1=O)Nc1cccc(F)c1", "inhibition": "14.3% (active)"}
